Screening data from PubChem.
An excerpt weighted towards active compounds, which were near 2.6% of everything screened.
PG9 binder – small molecules binding HIV-1 gp120 antibody PG9; TR-FRET gp120-PG9 antibody binding; inhibition, % at 6.7 µM; 0.43% of 360,000 active; AID 624416; in the data active = inhibition above about 8.5%
rCAG binder-1 – r(CAG) repeat RNA binding; TO-PRO-1 dye displacement fluorescence; inhibition, % at 3 µM; 1.3% of 370,000 active; AID 651821;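 active = inhibition above the plate cutoff, the mean of all test compounds on that plate plus 3 SD, cut at about 35% in these data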;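 also: 0% = DMSO alone and 100% = 100 µM mitoxantrone as full dye displacement; higher means more dye released from RNA so lower well fluorescence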
Rev-erbA mod – modulates human Rev-erb alpha binding to DNA; P20393; AID 1259318; Rev-erbα–FITC-DNA binding, fluorescence polarization, 90 min; activity, % at 10 µM; 0.79% of 370,000 active;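 active = activity above about 14%, limit read from the data; passing the limit was not always enough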;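 also: 0% = DMSO wells with 35 nM protein and 100% = DMSO wells with 750 nM protein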
Target sequence (P20393 whole entry, looked up): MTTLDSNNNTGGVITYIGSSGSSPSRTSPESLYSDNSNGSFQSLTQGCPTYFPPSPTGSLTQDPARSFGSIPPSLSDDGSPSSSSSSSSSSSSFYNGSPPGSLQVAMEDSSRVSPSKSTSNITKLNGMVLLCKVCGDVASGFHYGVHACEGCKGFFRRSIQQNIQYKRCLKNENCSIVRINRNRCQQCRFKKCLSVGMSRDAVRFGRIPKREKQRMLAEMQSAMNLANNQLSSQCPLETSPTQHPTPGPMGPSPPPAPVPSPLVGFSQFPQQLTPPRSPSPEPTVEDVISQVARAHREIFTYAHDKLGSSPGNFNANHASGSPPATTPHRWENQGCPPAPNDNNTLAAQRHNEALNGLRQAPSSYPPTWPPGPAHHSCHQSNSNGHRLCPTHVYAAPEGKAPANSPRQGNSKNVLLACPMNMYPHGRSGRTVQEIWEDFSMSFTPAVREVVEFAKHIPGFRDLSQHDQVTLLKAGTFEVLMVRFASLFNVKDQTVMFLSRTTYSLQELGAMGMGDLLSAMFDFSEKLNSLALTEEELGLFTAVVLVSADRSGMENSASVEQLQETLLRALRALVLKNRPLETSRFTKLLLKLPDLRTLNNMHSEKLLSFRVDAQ
NR2E3 ag-1 – activates human photoreceptor nuclear receptor NR2E3 | inhibition of corepressor binding, % at 4.78 µM | 0.12% of 320,000 active | GST-NR2E3/biotin-RetCOR TR-FRET, 1536-well;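 active = percent inhibition above the cutoff of mean plus 3 SD of all tested compounds, set per screening campaign, cut at about 20% in these data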;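 also: 0% = DMSO wells and 100% = biotin wells as full block of FRET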
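Test system: GST-NR2E3 and biotin-RetCOR proteins | Quantity: 1.35 nM GST-tagged NR2E3 final | Medium: Tris pH 7.5 | Also added: 7 nM biotin-RetCOR | Dosing: Compound at 4.8 µM, single dose | Timing: 5 h at 4 °C | Detection: Time-resolved FRET | Read-out basis: Percent inhibition | Benchmarks: Biotin wells as high control, 0.6% DMSO wells as low control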
NR2E3 ag-2 – activates human NR2E3 receptor; Q9Y5X4; CHO-S Gal4-NCOR/VP16-NR2E3 two-hybrid, luciferase; inhibition of corepressor binding, % at 3.98 µM; 0.35% of 360,000 active; AID 602229;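 active = inhibition above the mean of all tested compounds plus 3 SD, cut at about 70% in these data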;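 also: 0% = DMSO with NR2E3 transfected cells and 100% = cells lacking NR2E3 construct; higher means lower luciferase signal from less NR2E3 corepressor binding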
PG9 binder conf – confirmation of small molecules binding HIV-1 gp120 antibody PG9. shares compounds with PG9 binder. TR-FRET PG9 antibody binding, biochemical. inhibition, % at 6.7 µM. 90% of 1,500 active. AID 651571; in the data active = inhibition above about 9%
PGV04 counter – binds control antibody PGV04 in PG9 binder counter-screen. shares compounds with PG9 binder. TR-FRET PGV04 antibody-gp120 binding, biochemical. inhibition, % at 6.7 µM. 95% of 1,500 active. AID 651604; in the data active = inhibition above about 9.5%
PG9 binder DR – small molecules binding HIV-1 gp120 antibody PG9. shares compounds with PG9 binder. IC50, µM. TR-FRET PG9 antibody-gp120 binding inhibition. 95 tested, under 10 active; in the data active = IC50 below about 10 µM
PGV04 DR counter – binds control antibody PGV04 in PG9 counter-screen; shares compounds with PG9 binder; TR-FRET binding to control antibody PGV04; IC50, µM; 20% of 95 active; in the data active = IC50 below about 9 µM
PG126 binding DR – PG126 binding, dose response counter-screen; shares compounds with PG9 binder; TR-FRET binding to antibody PG126, counterscreen; IC50, µM; 20% of 95 active; in the data active = IC50 below about 9 µM
rCAG binder conf – r(CAG) RNA repeat binding, confirmation | shares compounds with rCAG binder-1 | TO-PRO-1 dye displacement fluorescence | inhibition, % at 3 µM | 70% of 4,300 active;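 active = inhibition above a per-plate cutoff, the mean inhibition of sample wells plus 3 SD, cut at about 35% in these data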;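 also: loss of TO-PRO-1 fluorescence as compound displaces dye from 1x1 AA loop RNA; 0% = DMSO only wells and 100% = 100 µM mitoxantrone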
dCAG dye counter – disrupts DNA CAG TO-PRO-1 complex, flagging rCAG hits. shares compounds with rCAG binder-1. d(CAG) DNA oligo TO-PRO-1 dye displacement, fluorescence. inhibition, % at 3 µM. 94% of 4,300 active;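 active = inhibition above its plate's cutoff, the mean test-well inhibition plus 3 SD, cut at about 4.8% in these data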;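 also: 0% = DNA dye mix with DMSO and 100% = 100 µM mitoxantrone; hits displace the dye from DNA and so lower well fluorescence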
DNA CAG DR – disrupts DNA CAG TO-PRO-1 complex in dose response; AID 686960; DNA CAG/GTC duplex TO-PRO-1 dye displacement fluorescence; shares compounds with rCAG binder-1; 20% of 250 active; IC50, µM; in the data active = IC50 below about 10 µM
dCAG TOPRO ctr – DNA CAG dye complex inhibition, late stage dose response | d(CAG) DNA duplex TO-PRO-1 dye displacement, fluorescence | IC50, µM | AID 720649 | 80% of 30 active | shares compounds with rCAG binder-1
rCAG binder-2 – binds r(CAG) RNA repeats in late stage dose response; r(CAG) RNA TO-PRO-1 dye displacement, fluorescence; IC50, µM; shares compounds with rCAG binder-1; 100% of 30 active; AID 720651
Rev-erbA confirm – confirmation of modulators of human Rev-erb alpha DNA binding; shares compounds with Rev-erbA mod; Rev-erb alpha FITC-DNA binding, fluorescence polarization, 90 min; activation, % at 25 µM; 61% of 3,000 active; AID 1259319;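 active = activation at or above a set limit, or at least 3 SD above the negative control mean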;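 also: 0% = 35 nM protein with DMSO and 100% = 750 nM protein high control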
RORg DNA counter – affects RORgamma DNA binding in a Rev-erb alpha counter-screen; shares compounds with Rev-erbA mod; purified RORgamma protein-FITC-DNA binding, fluorescence polarization; IC50, µM; 8% of 910 active;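 active = Compounds whose fitted half-maximal concentration for disrupting protein-DNA binding is below 10 micromolar; the record names Rev-erb in its text, so the target is in doubt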
* hit, by the source's call; / = no result given. Unless noted, no rule for the calls is given here.

SMILES	PG9 binder	rCAG binder-1	Rev-erbA mod	NR2E3 ag-1	NR2E3 ag-2	rCAG binder conf	dCAG dye counter	others
O=[N+]([O-])c1ccc(NN=Cc2cccc3ccccc23)cc1	-1	6	1	/	-11	/	/
Cc1sc2nc(SC(C)C)nc(N)c2c1C	11*	-1	49*	0	-3	/	/	PG9 binder conf=8.8*;PGV04 counter=13*;Rev-erbA confirm=41*;RORg DNA counter=>40
COc1cc(CCC(C)=O)ccc1OC(=O)c1c(-c2c(F)cccc2Cl)noc1C	1	1	2	/	/	/	/
O=C(CCc1ccc(O)cc1)NNC(=S)NCCc1ccccc1	0	-2	-5	-4	-8	/	/
O=C(O)c1cc(-c2ccc(-c3ccc(F)cc3)o2)nc2ccccc12	1	37*	1	0	-69	17	4
COCCCNC(=O)c1ccc2sc(C3=C[C@@H](O)[C@@H](O)[C@@H](CO)O3)nc2c1	0	4	2	/	-37	/	/
COC(=O)C1CC2=C(CCCC2=O)N(c2ccccc2)C1=O (stereo not given)	1	2	-2	/	-3	/	/
O=C(O)CCC(=O)N1CCN(c2nc(-c3ccccc3)c3cc(Br)ccc3n2)CC1	8	3	1	3	10	/	/
COc1cccc(-c2nn(-c3ccccc3)cc2/C=C(/NC(=O)c2ccccc2)C(=O)O)c1	-1	38*	-6	4	-5	38*	9.2*
COc1ccc([C@H]2CC(=O)C[C@@H](CCn3cc(-c4nccn4C)nn3)O2)cc1	1	-1	5	/	7	/	/
CC(C(=O)Nc1ccc(C(=O)O)c(O)c1)N1C(=O)/C(=C\c2ccco2)SC1=S (stereo not given)	/	/	/	5	-16	/	/
Oc1ccc(Br)cc1C1Nc2ccccc2S1 (stereo not given)	25*	1	152*	-8	-46	/	/	PG9 binder conf=21*;PGV04 counter=44*;Rev-erbA confirm=89*;RORg DNA counter=>40
CCc1c(C)sc(NC(=O)c2cc(-c3ccco3)on2)c1C#N	3	40*	-8	3	-12	28	6.5*
O=C(Nc1ccon1)c1cc(-c2ccccc2)nc2ccccc12	-1	0	-2	3	8	/	/
Cc1cc(C)c2cc(C#N)c(NCCNC(=O)c3ccccc3)nc2c1	29*	2	18*	/	/	/	/	PG9 binder conf=25*;PGV04 counter=32*;Rev-erbA confirm=15*
CCOC(=O)c1c(N)sc(=S)c2c1CCC2	9.5*	36*	-6	6	7	54*	23*	PG9 binder conf=6;PGV04 counter=10*;DNA CAG DR=>30
CCN(CC(=O)NC(=O)Nc1ccccc1F)Cc1ccccc1	3	-8	-1	3	0	/	/
CCc1cc2cc(C)ccc2nc1SCC(=O)Nc1cc(C)on1	14*	-2	17*	-17	9	/	/	PG9 binder conf=11*;PGV04 counter=31*;Rev-erbA confirm=26*
CCN1C(C)=CC(=O)[C@@H](O)[C@H]1c1ccccc1Br	-1	1	0	/	8	/	/
COc1ccc(-c2nn(-c3ccccc3)cc2/C=N/NC(=O)c2ccc3c(c2)OCO3)cc1	/	/	/	2	/	/	/
N#C/C(=C\c1ccc(O)c(O)c1)C(=O)NCCc1ccccc1	-3	39*	4	1	12	44*	13*
Cc1ccc(Nc2nc(Cl)nc3ncn(C)c23)c(C)c1	0	2	2	/	-10	/	/
C/C(=N\NC(=O)C1CC1)c1ccc(C)cc1C	1	0	5	2	-12	/	/
C=CCn1c(SCc2nc3ccccc3c(=O)[nH]2)nc2scc(C3CC3)c2c1=O	15*	2	26*	8	-2	/	/	PG9 binder conf=17*;PGV04 counter=29*;Rev-erbA confirm=22*
Cn1c(SCC(=O)NCc2ccc3c(c2)OCO3)ncc(C(=O)Nc2ccc(F)cc2)c1=O	21*	-8	40*	1	-12	/	/	PG9 binder conf=16*;PGV04 counter=18*;Rev-erbA confirm=51*;RORg DNA counter=>40
SMILES	PG9 binder	rCAG binder-1	Rev-erbA mod	NR2E3 ag-1	NR2E3 ag-2	rCAG binder conf	dCAG dye counter	others
N#Cc1c(-c2ccccc2)nc(SCc2cccc(Cl)c2)[nH]c1=O	8.7*	82*	-6	6	27	76*	43*	PG9 binder conf=14*;PGV04 counter=21*
NC(=O)C(c1ccccc1)c1ccc(C(=O)c2ccccc2)cc1 (stereo not given)	1	-3	2	-1	7	/	/
COC1C=COC2(C)Oc3c(C)c(O)c4c(O)c(c(CN5CCN(C)CC5)c(O)c4c3C2=O)NC(=O)C(C)=CC=CC(C)C(O)C(C)C(O)C(C)C(OC(C)=O)C1C (stereo not given)	-9	37*	4	/	4	34	7.5*
O=C(CCCCCn1c(=S)[nH]c2ccc(N3CCOCC3)cc2c1=O)NCc1ccc(Cl)cc1	21*	4	18*	-9	-11	/	/	PG9 binder conf=16*;PGV04 counter=25*;Rev-erbA confirm=1
O=S(=O)(Nc1nc2ccccc2nc1N1CCc2ccccc2C1)c1ccc(Cl)cc1	-2	13	-2	6	-137	/	/
Cc1c(Br)c(O)c(Br)c2sc(=O)oc12	18*	92*	-3	2	-3	42*	21*	PG9 binder conf=11*;PGV04 counter=21*;DNA CAG DR=>30
